target: Adrenergic receptors; alpha-1 A & B (Homo sapiens) (UniProt P35348+P35368); assay: Ratio of binding affinity towards Alpha1b to Alpha-1A; type: protein assay
Procedure, shortened: (§1)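 Human α1a, α1b and α1d cDNAs transiently expressed in COS-1 cells (DEAE-dextran); membranes harvested 72 h post-transfection. Competition versus 50 pM [125I]HEAT (final), 0.1 pM–10 μM test compound in half-log steps, in TNE buffer pH 7.4. Membrane protein 0.1 μg (α1a, α1b) or 2.6 μg (α1d); 1 h at 25 °C. Filtration, scintillation counting; Ki = IC50/(1 + [L]/Kd). Ratios are subtype Ki over α1a Ki.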

Row | SMILES | Ratio
1 | COc1cc(N2C(=O)c3ccc(C(=O)NCC(O)CN4CCN(c5ccccc5OC(C)C)CC4)cc3C2=O)cc(OC)c1OC (configuration not stated) | > 1640
2 | CC(C)Oc1ccccc1N1CCN(CC(O)CNC(=O)c2ccc3c(c2)C(=O)N(c2ccc(Cl)c(Cl)c2)C3=O)CC1 (configuration not stated) | 1030
3 | Cc1cccc(N2C(=O)c3ccc(C(=O)NCC(O)CN4CCN(c5ccccc5OC(C)C)CC4)cc3C2=O)c1 (configuration not stated) | > 2220
4 | COC(CNC(=O)c1ccc2c(c1)C(=O)N(c1cccc(F)c1)C2=O)CN1CCN(c2ccccc2OC(C)C)CC1 (configuration not stated) | > 290
5 | CC(C)Oc1ccccc1N1CCN(CCCNC(=O)c2ccc3c(c2)C(=O)N(c2ccc(O)cc2)C3=O)CC1 | 1270
6 | CC(C)Oc1ccccc1N1CCN(CC(O)CNC(=O)c2ccc3c(c2)C(=O)N(c2ccc(Cl)cc2)C3=O)CC1 (configuration not stated) | 640
7 | CC(C)Oc1ccccc1N1CCN(C[C@H](O)CNC(=O)c2ccc3c(c2)C(=O)N(c2cccc(F)c2)C3=O)CC1 | > 250
8 | COc1ccccc1N1C(=O)c2ccc(C(=O)NCC(O)CN3CCN(c4ccccc4OC(C)C)CC3)cc2C1=O (configuration not stated) | 1110
9 | CC(C)Oc1ccccc1N1CCN(CC(O)CNC(=O)c2ccc3c(c2)C(=O)N(c2ccc(O)cc2)C3=O)CC1 (configuration not stated) | > 2270
10 | CC(C)Oc1ccccc1N1CCN(CC(O)CNC(=O)c2ccc3c(c2)C(=O)N(c2cccc(Cl)c2)C3=O)CC1 (configuration not stated) | 800
11 | CC(C)Oc1ccccc1N1CCN(CC(O)CNC(=O)c2ccc3c(c2)C(=O)N(c2ccc(N(C)C)cc2)C3=O)CC1 (configuration not stated) | > 2000
12 | CC(C)Oc1ccccc1N1CCN(CC(O)CNC(=O)c2ccc3c(c2)C(=O)N(c2ccc([N+](=O)[O-])cc2)C3=O)CC1 (configuration not stated) | > 1110

test system: Alpha-1D/Alpha-1A adrenergic receptor (Homo sapiens); assay: Ratio of binding affinity towards Alpha1d to Alpha-1A

Row | SMILES | Ratio
13 | COc1cc(N2C(=O)c3ccc(C(=O)NCC(O)CN4CCN(c5ccccc5OC(C)C)CC4)cc3C2=O)cc(OC)c1OC (configuration not stated) | 125
14 | CC(C)Oc1ccccc1N1CCN(CC(O)CNC(=O)c2ccc3c(c2)C(=O)N(c2ccc(Cl)c(Cl)c2)C3=O)CC1 (configuration not stated) | 43
15 | CC(C)Oc1ccccc1N1CCN(CCCNC(=O)c2ccc3c(c2)C(=O)N(c2ccc(O)cc2)C3=O)CC1 | 50
16 | CC(C)Oc1ccccc1N1CCN(CC(O)CNC(=O)c2ccc3c(c2)C(=O)N(c2cccc(Cl)c2)C3=O)CC1 (configuration not stated) | 54

target: T1, Alpha-1B adrenergic receptor (Homo sapiens, UniProt P35368); assay: Binding affinity towards cloned human alpha-1B adrenergic receptor was determined using [125]-HEAT as radioligand; procedure, shortened: as §1
T1 sequence (P35368 whole entry): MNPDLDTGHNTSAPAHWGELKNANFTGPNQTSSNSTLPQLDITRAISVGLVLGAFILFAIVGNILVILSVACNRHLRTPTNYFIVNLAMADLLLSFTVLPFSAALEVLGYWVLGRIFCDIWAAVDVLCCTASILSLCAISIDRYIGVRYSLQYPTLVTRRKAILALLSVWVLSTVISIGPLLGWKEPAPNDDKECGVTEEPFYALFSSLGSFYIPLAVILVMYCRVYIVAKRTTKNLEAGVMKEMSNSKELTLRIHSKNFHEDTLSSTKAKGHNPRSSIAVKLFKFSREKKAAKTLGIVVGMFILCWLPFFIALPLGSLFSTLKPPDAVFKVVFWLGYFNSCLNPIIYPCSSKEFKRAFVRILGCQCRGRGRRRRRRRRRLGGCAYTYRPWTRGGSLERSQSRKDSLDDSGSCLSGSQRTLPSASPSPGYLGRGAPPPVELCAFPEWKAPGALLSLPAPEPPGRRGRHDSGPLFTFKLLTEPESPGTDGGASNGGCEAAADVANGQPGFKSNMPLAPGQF

Row | SMILES | Ki [nM]
17 | COc1cc(N2C(=O)c3ccc(C(=O)NCC(O)CN4CCN(c5ccccc5OC(C)C)CC4)cc3C2=O)cc(OC)c1OC (configuration not stated) | > 2000
18 | CC(C)Oc1ccccc1N1CCN(CC(O)CNC(=O)c2ccc3c(c2)C(=O)N(c2ccc(Cl)c(Cl)c2)C3=O)CC1 (configuration not stated) | 1230
19 | Cc1cccc(N2C(=O)c3ccc(C(=O)NCC(O)CN4CCN(c5ccccc5OC(C)C)CC4)cc3C2=O)c1 (configuration not stated) | > 2000
20 | COC(CNC(=O)c1ccc2c(c1)C(=O)N(c1cccc(F)c1)C2=O)CN1CCN(c2ccccc2OC(C)C)CC1 (configuration not stated) | > 2000
21 | CC(C)Oc1ccccc1N1CCN(CCCNC(=O)c2ccc3c(c2)C(=O)N(c2ccc(O)cc2)C3=O)CC1 | 255
22 | CC(C)Oc1ccccc1N1CCN(CC(O)CNC(=O)c2ccc3c(c2)C(=O)N(c2ccc(Cl)cc2)C3=O)CC1 (configuration not stated) | 606
23 | CC(C)Oc1ccccc1N1CCN(C[C@H](O)CNC(=O)c2ccc3c(c2)C(=O)N(c2cccc(F)c2)C3=O)CC1 | > 2000
24 | COc1ccccc1N1C(=O)c2ccc(C(=O)NCC(O)CN3CCN(c4ccccc4OC(C)C)CC3)cc2C1=O (configuration not stated) | 1640
25 | CC(C)Oc1ccccc1N1CCN(CC(O)CNC(=O)c2ccc3c(c2)C(=O)N(c2ccc(O)cc2)C3=O)CC1 (configuration not stated) | > 2000
26 | CC(C)Oc1ccccc1N1CCN(CC(O)CNC(=O)c2ccc3c(c2)C(=O)N(c2cccc(Cl)c2)C3=O)CC1 (configuration not stated) | 605
27 | CC(C)Oc1ccccc1N1CCN(CC(O)CNC(=O)c2ccc3c(c2)C(=O)N(c2ccc(N(C)C)cc2)C3=O)CC1 (configuration not stated) | > 2000
28 | CC(C)Oc1ccccc1N1CCN(CC(O)CNC(=O)c2ccc3c(c2)C(=O)N(c2ccc([N+](=O)[O-])cc2)C3=O)CC1 (configuration not stated) | > 2000

target: T2, Alpha-1D adrenergic receptor (Homo sapiens, UniProt P25100); assay: Binding affinity towards cloned human alpha-1D adrenergic receptor was determined using [125]-HEAT as radioligand; procedure, shortened: as §1
T2 sequence (P25100 whole entry): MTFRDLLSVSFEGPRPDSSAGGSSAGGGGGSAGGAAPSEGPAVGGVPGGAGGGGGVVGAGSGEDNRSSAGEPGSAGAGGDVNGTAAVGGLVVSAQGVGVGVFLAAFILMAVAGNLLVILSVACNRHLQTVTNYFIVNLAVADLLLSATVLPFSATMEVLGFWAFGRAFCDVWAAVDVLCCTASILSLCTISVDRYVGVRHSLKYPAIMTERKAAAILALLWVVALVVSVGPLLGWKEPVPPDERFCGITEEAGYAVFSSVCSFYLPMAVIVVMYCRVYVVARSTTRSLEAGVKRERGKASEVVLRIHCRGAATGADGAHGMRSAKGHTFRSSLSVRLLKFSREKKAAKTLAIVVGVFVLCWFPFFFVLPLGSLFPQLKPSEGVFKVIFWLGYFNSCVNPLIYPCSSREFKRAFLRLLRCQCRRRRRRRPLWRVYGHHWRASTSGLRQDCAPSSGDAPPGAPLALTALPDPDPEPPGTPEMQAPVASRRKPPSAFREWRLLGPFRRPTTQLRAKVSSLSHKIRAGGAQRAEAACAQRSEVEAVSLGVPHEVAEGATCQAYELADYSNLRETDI

Row | SMILES | Ki [nM]
29 | COc1cc(N2C(=O)c3ccc(C(=O)NCC(O)CN4CCN(c5ccccc5OC(C)C)CC4)cc3C2=O)cc(OC)c1OC (configuration not stated) | 152
30 | CC(C)Oc1ccccc1N1CCN(CC(O)CNC(=O)c2ccc3c(c2)C(=O)N(c2ccc(Cl)c(Cl)c2)C3=O)CC1 (configuration not stated) | 51
31 | Cc1cccc(N2C(=O)c3ccc(C(=O)NCC(O)CN4CCN(c5ccccc5OC(C)C)CC4)cc3C2=O)c1 (configuration not stated) | 73
32 | COC(CNC(=O)c1ccc2c(c1)C(=O)N(c1cccc(F)c1)C2=O)CN1CCN(c2ccccc2OC(C)C)CC1 (configuration not stated) | 407
33 | CC(C)Oc1ccccc1N1CCN(CCCNC(=O)c2ccc3c(c2)C(=O)N(c2ccc(O)cc2)C3=O)CC1 | 10
34 | CC(C)Oc1ccccc1N1CCN(CC(O)CNC(=O)c2ccc3c(c2)C(=O)N(c2ccc(Cl)cc2)C3=O)CC1 (configuration not stated) | 55
35 | CC(C)Oc1ccccc1N1CCN(C[C@H](O)CNC(=O)c2ccc3c(c2)C(=O)N(c2cccc(F)c2)C3=O)CC1 | 63
36 | COc1ccccc1N1C(=O)c2ccc(C(=O)NCC(O)CN3CCN(c4ccccc4OC(C)C)CC3)cc2C1=O (configuration not stated) | 72
37 | CC(C)Oc1ccccc1N1CCN(CC(O)CNC(=O)c2ccc3c(c2)C(=O)N(c2ccc(O)cc2)C3=O)CC1 (configuration not stated) | 28
38 | CC(C)Oc1ccccc1N1CCN(CC(O)CNC(=O)c2ccc3c(c2)C(=O)N(c2cccc(Cl)c2)C3=O)CC1 (configuration not stated) | 41
39 | CC(C)Oc1ccccc1N1CCN(CC(O)CNC(=O)c2ccc3c(c2)C(=O)N(c2ccc(N(C)C)cc2)C3=O)CC1 (configuration not stated) | 40
40 | CC(C)Oc1ccccc1N1CCN(CC(O)CNC(=O)c2ccc3c(c2)C(=O)N(c2ccc([N+](=O)[O-])cc2)C3=O)CC1 (configuration not stated) | 38

target: T3, Alpha-1A adrenergic receptor (Homo sapiens, UniProt P35348); assay: Binding affinity towards cloned human alpha-1A adrenergic receptor was determined using [125]-HEAT as radioligand
T3 sequence (P35348 whole entry): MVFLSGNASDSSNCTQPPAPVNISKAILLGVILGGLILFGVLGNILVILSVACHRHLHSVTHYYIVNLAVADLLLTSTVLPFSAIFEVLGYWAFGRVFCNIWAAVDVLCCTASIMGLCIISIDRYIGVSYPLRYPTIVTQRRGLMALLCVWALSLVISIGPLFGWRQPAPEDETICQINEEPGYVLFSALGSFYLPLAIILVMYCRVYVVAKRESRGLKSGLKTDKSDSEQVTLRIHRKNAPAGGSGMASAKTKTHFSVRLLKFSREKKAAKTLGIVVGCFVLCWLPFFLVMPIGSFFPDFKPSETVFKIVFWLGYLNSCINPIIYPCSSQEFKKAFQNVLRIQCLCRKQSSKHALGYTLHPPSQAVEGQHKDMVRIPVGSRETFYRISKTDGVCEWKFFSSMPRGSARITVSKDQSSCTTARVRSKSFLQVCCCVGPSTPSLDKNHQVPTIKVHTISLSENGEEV

Row | SMILES | Ki [nM]
41 | COc1cc(N2C(=O)c3ccc(C(=O)NCC(O)CN4CCN(c5ccccc5OC(C)C)CC4)cc3C2=O)cc(OC)c1OC (configuration not stated) | 1.22
42 | CC(C)Oc1ccccc1N1CCN(CC(O)CNC(=O)c2ccc3c(c2)C(=O)N(c2ccc(Cl)c(Cl)c2)C3=O)CC1 (configuration not stated) | 1.19
43 | Cc1cccc(N2C(=O)c3ccc(C(=O)NCC(O)CN4CCN(c5ccccc5OC(C)C)CC4)cc3C2=O)c1 (configuration not stated) | 0.9
44 | COC(CNC(=O)c1ccc2c(c1)C(=O)N(c1cccc(F)c1)C2=O)CN1CCN(c2ccccc2OC(C)C)CC1 (configuration not stated) | 6.9
45 | CC(C)Oc1ccccc1N1CCN(CCCNC(=O)c2ccc3c(c2)C(=O)N(c2ccc(O)cc2)C3=O)CC1 | 0.2
46 | CC(C)Oc1ccccc1N1CCN(CC(O)CNC(=O)c2ccc3c(c2)C(=O)N(c2ccc(Cl)cc2)C3=O)CC1 (configuration not stated) | 0.95
47 | CC(C)Oc1ccccc1N1CCN(C[C@H](O)CNC(=O)c2ccc3c(c2)C(=O)N(c2cccc(F)c2)C3=O)CC1 | 8
48 | COc1ccccc1N1C(=O)c2ccc(C(=O)NCC(O)CN3CCN(c4ccccc4OC(C)C)CC3)cc2C1=O (configuration not stated) | 1.47
49 | CC(C)Oc1ccccc1N1CCN(CC(O)CNC(=O)c2ccc3c(c2)C(=O)N(c2ccc(O)cc2)C3=O)CC1 (configuration not stated) | 0.88
50 | CC(C)Oc1ccccc1N1CCN(CC(O)CNC(=O)c2ccc3c(c2)C(=O)N(c2cccc(Cl)c2)C3=O)CC1 (configuration not stated) | 0.76
51 | CC(C)Oc1ccccc1N1CCN(CC(O)CNC(=O)c2ccc3c(c2)C(=O)N(c2ccc(N(C)C)cc2)C3=O)CC1 (configuration not stated) | 0.8
52 | CC(C)Oc1ccccc1N1CCN(CC(O)CNC(=O)c2ccc3c(c2)C(=O)N(c2ccc([N+](=O)[O-])cc2)C3=O)CC1 (configuration not stated) | 1.8
